The source of these data is ChEMBL document CHEMBL1136531, “Sphingomyelin analogues as inhibitors of sphingomyelinase” (Bioorg Med Chem Lett, 2003).

For orientation: pIC50 means the negative decadic logarithm of the IC50, by convention in mol/L. Read a high pIC50 as a low IC50.

pIC50: −log10 of the molar value.

The target of the assay is T1, Sphingomyelin phosphodiesterase 2 (Rattus norvegicus, UniProt Q9ET64).
T1 sequence (Q9ET64 whole entry): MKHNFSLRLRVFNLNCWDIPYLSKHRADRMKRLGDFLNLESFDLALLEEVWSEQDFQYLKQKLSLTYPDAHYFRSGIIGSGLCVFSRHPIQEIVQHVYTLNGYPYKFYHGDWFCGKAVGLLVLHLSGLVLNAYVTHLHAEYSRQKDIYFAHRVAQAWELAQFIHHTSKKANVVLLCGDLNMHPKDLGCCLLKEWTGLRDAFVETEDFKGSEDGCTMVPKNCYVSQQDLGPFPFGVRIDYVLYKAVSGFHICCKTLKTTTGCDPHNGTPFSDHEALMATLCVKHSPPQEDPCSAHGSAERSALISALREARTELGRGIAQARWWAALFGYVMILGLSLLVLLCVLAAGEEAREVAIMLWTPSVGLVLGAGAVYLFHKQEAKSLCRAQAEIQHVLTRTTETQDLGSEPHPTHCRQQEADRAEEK
Briefly: Inhibitory concentration against the membrane neutral magnesium-dependent Sphingomyelinase (N-SMase) using rat brain microsomes as the enzyme source. The method in brief: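 Rat brain microsomes served as the enzyme source and were incubated 25 min at 37 °C with 0.3mM ¹⁴C-labelled sphingomyelin in 100 mM Tris–HCl (pH 7.5), 20 mM MgCl₂ and 0.25% Triton X-100, across a range of inhibitor concentrations. Released radioactive phosphorylcholine was separated by chloroform/methanol (2/1) extraction and counted by scintillation in the aqueous phase. IC₅₀ was derived from these counts.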
`CCCCCCCCCCCCC/C=C/[C@@H](O)[C@H](COC(=O)NCCN(C)C)NC(=O)C(C)(C)C` showed a negative logarithm of the IC50 (pIC50) of 5.39.
Molecule `CCCCCCCCCCCCC/C=C/[C@@H](O)[C@H](COC(=O)Nc1ccccn1)NC(=O)C(C)(C)C` showed a negative-log IC50 (pIC50) of 5.10.
Take `CCCCCCCCCCCCC/C=C/[C@@H](O)[C@H](COC(=O)NCC[N+](C)(C)C)NC(=O)C(C)(C)C`: the pIC50 is 5.06. This pIC50 and that of the molecule before are within 0.2 log units of each other.
Take `CCCCCCCCCCCCC/C=C/[C@@H](O)[C@H](COC(=O)NCCc1ccccn1)NC(=O)C(C)(C)C`: the pIC50 was 5.08. The pIC50 values of the last two molecules are within 0.2 log units of each other.
On to `CCCCCCCCCCCCC/C=C/[C@@H](O)[C@H](COC(=O)NCCC(C)(C)C)NC(=O)C(C)(C)C`, for which the pIC50 was 4.11.
The molecule `CCCCCCCCCCCCC/C=C/[C@@H](O)[C@H](COC(=O)NCc1ccncc1)NC(C)=O` had a pIC50 below 4.00.
Regarding `CCCCCCCCCCCCC/C=C/[C@@H](O)[C@H](COC(=O)CCCN(C)C)NC(=O)C(C)(C)C`, the pIC50 is 4.51.
The molecule `CCCCCCCCCCCCC/C=C/[C@@H](O)[C@H](COC(=O)NCCN(C(C)C)C(C)C)NC(=O)C(C)(C)C` showed a pIC50 of 4.74. Against the preceding molecule, the pIC50 is 0.23 log units higher.
The molecule `CCCCCCCCCCCCC/C=C/C(O)C(N)COC(=O)NCc1ccncc1` (single isomer, unassigned) had a pIC50 below 4.00.
The result for `CCCCCCCCCCCCC/C=C/[C@@H](O)[C@H](COC(=O)NCc1ccncc1)NC(=O)C(C)C` reads 5.74.
Molecule `CCCCCCCCCCCCC/C=C/[C@@H](O)[C@H](COC(=O)NCc1ccccn1)NC(=O)C(C)(C)C` had a negative-log IC50 (pIC50) of 5.30.
Then `CCCCCCCCCCCCC/C=C/[C@@H](O)[C@H](COC(=O)NCc1ccc(N(C)C)cc1)NC(=O)C(C)(C)C`, with 5.09.
The result for `CCCCCCCCCCCCC/C=C/[C@@H](O)[C@H](COC(=O)NCc1ccncc1)NC(=O)OC(C)(C)C` reads below 4.00.
On to `CCCCCCCCCCCCC/C=C/[C@@H](O)[C@H](COC(=O)NCCCN(C)C)NC(=O)C(C)(C)C`, for which the pIC50 was 5.31.
Molecule `CCCCCCCCCCCCC/C=C/[C@@H](O)[C@H](COC(=O)NCc1ccncc1)NC(=O)CCCCCCCCCCCCCCCCC` had a negative logarithm of the IC50 (pIC50) below 4.00.
The result for `CCCCCCCCCCCCC/C=C/[C@@H](O)[C@H](COC(=O)NCc1cccnc1)NC(=O)C(C)(C)C` reads 5.68.
